# Experimental data from ChEMBL document CHEMBL1926621, “New potent 5-HT(2A) receptor ligands containing an N'-cyanopicolinamidine nucleus: Synthesis and in vitro pharmacological evaluation” (Eur J Med Chem, 2012).
# Columns and labels:
# [1] = target: T1, Adrenergic receptor alpha-1 (Rattus norvegicus, UniProt P15823+P23944+P43140); test: Displacement of [3H]prazosin from rat brain cortex adrenergic alpha1 receptor after 30 mins by liquid scintillation counting
# T1 sequence (P15823 whole entry): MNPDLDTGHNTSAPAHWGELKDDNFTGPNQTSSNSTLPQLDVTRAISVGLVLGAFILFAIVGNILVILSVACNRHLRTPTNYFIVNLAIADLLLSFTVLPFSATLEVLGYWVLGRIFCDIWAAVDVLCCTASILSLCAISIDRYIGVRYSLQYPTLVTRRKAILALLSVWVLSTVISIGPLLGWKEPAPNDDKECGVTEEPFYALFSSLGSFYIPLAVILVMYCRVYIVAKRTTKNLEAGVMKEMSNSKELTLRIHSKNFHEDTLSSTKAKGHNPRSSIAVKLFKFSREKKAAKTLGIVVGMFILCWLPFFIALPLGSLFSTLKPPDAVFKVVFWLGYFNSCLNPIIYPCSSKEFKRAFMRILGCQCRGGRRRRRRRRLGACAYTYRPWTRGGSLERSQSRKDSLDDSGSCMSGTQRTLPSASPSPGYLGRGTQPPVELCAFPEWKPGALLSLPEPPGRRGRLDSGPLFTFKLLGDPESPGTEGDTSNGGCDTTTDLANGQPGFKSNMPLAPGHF
# T1 sequence (P23944 whole entry): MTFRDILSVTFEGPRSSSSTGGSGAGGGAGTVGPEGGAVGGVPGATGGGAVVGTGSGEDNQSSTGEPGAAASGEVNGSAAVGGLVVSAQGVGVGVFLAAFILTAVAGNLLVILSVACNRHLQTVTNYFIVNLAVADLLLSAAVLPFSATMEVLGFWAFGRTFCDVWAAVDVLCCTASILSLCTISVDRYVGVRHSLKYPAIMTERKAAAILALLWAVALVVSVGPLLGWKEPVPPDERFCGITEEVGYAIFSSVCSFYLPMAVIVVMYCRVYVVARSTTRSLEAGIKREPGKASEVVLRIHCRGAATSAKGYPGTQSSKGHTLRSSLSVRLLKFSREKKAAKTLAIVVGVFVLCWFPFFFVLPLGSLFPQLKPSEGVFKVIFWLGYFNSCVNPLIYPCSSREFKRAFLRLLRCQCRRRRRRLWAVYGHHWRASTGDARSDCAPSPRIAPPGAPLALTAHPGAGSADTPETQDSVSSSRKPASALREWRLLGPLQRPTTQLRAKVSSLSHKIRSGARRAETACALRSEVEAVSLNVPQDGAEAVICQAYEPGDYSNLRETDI
# T1 sequence (P43140 whole entry): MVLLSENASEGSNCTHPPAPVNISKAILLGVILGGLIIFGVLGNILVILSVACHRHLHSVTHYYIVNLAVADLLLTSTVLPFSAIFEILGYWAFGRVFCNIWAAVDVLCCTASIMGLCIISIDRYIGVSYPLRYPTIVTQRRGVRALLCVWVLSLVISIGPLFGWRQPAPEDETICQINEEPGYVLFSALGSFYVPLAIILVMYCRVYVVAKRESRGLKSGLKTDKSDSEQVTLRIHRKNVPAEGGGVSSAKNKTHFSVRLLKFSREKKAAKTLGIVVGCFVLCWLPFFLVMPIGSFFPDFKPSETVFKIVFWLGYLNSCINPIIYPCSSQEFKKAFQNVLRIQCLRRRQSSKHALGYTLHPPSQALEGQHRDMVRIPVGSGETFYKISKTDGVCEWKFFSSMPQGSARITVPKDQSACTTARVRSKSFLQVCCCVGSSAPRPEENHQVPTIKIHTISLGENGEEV
# Summary of the method: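 Brain cortex homogenized in 50 mM Tris-HCl pH 7.2, spun twice at 50,000 g, resuspended in Tris-HCl pH 7.4. 0.4 nM [3H]prazosin final, 10 mg fresh tissue, 30 min at 25 °C. Nonspecific binding with phentolamine. GF/B filtration. Ki by Cheng-Prusoff from six-point triplicate curves.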
# [2] = target: 5-hydroxytryptamine receptor 2A (Rattus norvegicus) (UniProt P14842); test: Displacement of [3H]ketanserin from Sprague-Dawley rat brain cortex serotonin 5-HT2A receptor at 0.001 uM after 15 mins by liquid scintillation counting
# Sequence of 5-hydroxytryptamine receptor 2A (Rattus norvegicus) (P14842 whole entry): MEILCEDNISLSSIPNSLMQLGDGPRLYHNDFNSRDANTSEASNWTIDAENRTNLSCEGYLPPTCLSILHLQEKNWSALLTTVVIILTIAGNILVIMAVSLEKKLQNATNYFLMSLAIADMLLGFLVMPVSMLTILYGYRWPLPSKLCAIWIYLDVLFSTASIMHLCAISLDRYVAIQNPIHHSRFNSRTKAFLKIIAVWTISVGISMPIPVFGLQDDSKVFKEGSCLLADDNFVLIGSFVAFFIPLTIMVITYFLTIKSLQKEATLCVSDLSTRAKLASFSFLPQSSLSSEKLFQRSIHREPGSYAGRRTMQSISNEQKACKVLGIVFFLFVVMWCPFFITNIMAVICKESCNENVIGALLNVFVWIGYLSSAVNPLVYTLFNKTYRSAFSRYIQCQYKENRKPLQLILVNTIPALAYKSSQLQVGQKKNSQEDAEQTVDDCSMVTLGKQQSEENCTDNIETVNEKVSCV
SMILES,Ki [1] [nM],inhibition [2] [%]
COc1ccccc1N1CCN(CCCN/C(=N\C#N)c2ccccn2)CC1,105,95.1
N#C/N=C(\NCCCN1CCN(c2cccc(C(F)(F)F)c2)CC1)c1ccccn1,770,85.9
Cc1cccc(N2CCN(CCCN/C(=N\C#N)c3ccccn3)CC2)c1C,729,
N#C/N=C(\NCCCN1CCN(c2ncccn2)CC1)c1ccccn1,> 10000,70.4
CCOc1ccccc1N1CCN(CCCN/C(=N\C#N)c2ccccn2)CC1,152,
N#C/N=C(\NCCCN1CCN(c2ccccn2)CC1)c1ccccn1,130,
